Reference: ChEMBL document CHEMBL3112482, “Nonclassical antifolates, part 5. Benzodiazepine analogs as a new class of DHFR inhibitors: synthesis, antitumor testing and molecular modeling study” (Eur J Med Chem, 2014)

Experiments:
Format in all cases: functional
[1] = tested on: M14; assay: Growth inhibition of human M14 cells at 10 uM after 48 hrs; conditions: M14, 48 h, read-out: GI
Summary of the method: (§1)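 Single-dose primary screen in the NCI 60 human tumour cell line panel, run at the NCI facility. The panel covers nine subpanels: leukaemia, non-small cell lung, colon, CNS, melanoma, ovarian, renal, prostate and breast. Read-out was percent growth of treated cells, shown as a mean graph and reported as percent growth inhibition.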

[2] = tested on: SF-295; assay: Growth inhibition of human SF295 cells at 10 uM after 48 hrs; conditions: SF-295, 48 h, read-out: GI
Summary of the method: (§2)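 NCI 60-cell-line disease-oriented human tumor panel, single-dose primary screen at 10 µM. Data given as mean-graph percent growth of treated cells, reported as percent growth inhibition (GI %).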

[3] = tested on: KM12; assay: Growth inhibition of human KM12 cells at 10 uM after 48 hrs; conditions: KM12, 48 h, read-out: GI; summary of the method: as §1
[4] = tested on: HCT-15; assay: Growth inhibition of human HCT15 cells at 10 uM after 48 hrs; conditions: HCT-15, 48 h, read-out: GI; summary of the method: as §1
[5] = tested on: HT-29; assay: Growth inhibition of human HT-29 cells at 10 uM after 48 hrs; conditions: HT-29, 48 h, read-out: GI; summary of the method: as §1
[6] = tested on: HCT-116; assay: Growth inhibition of human HCT116 cells at 10 uM after 48 hrs; conditions: HCT-116, 48 h, read-out: GI; summary of the method: as §1
[7] = tested on: COLO 205; assay: Growth inhibition of human COLO205 cells at 10 uM after 48 hrs; conditions: COLO 205, 48 h, read-out: GI; summary of the method: as §1
[8] = Growth inhibition of human HCC2998 cells at 10 uM after 48 hrs; conditions: HCC 2998, 48 h, read-out: GI; summary of the method: as §1
[9] = tested on: NCI-H522; assay: Growth inhibition of human NCI-H522 cells at 10 uM after 48 hrs; conditions: NCI-H522, 48 h, read-out: GI; summary of the method: as §1
[10] = tested on: NCI-H460; assay: Growth inhibition of human NCI-H460 cells at 10 uM after 48 hrs; conditions: NCI-H460, 48 h, read-out: GI; summary of the method: as §1
[11] = Growth inhibition of human HOP92 cells at 10 uM after 48 hrs; conditions: HOP-92, 48 h, read-out: GI; summary of the method: as §1
[12] = tested on: MOLT-4; assay: Growth inhibition of human MOLT4 cells at 10 uM after 48 hrs; conditions: MOLT-4, 48 h, read-out: GI; summary of the method: as §1
[13] = tested on: CCRF-CEM; assay: Growth inhibition of human CCRF-CEM cells at 10 uM after 48 hrs; conditions: read-out: GI; summary of the method: as §1
[14] = tested on: MDA-MB-468; assay: Growth inhibition of human MDA-MB-468 cells at 10 uM after 48 hrs; conditions: MDA-MB-468, 48 h, read-out: GI; summary of the method: as §1
[15] = tested on: BT-549; assay: Growth inhibition of human BT549 cells at 10 uM after 48 hrs; conditions: BT-549, 48 h, read-out: GI; summary of the method: as §1
[16] = tested on: DU-145; assay: Growth inhibition of human DU145 cells at 10 uM after 48 hrs; conditions: DU-145, 48 h, read-out: GI; summary of the method: as §1
[17] = tested on: SN12C; assay: Growth inhibition of human SN12C cells at 10 uM after 48 hrs; conditions: read-out: GI; summary of the method: as §2
[18] = tested on: CAKI-1; assay: Growth inhibition of human CAKI-1 cells at 10 uM after 48 hrs; conditions: CAKI-1, 48 h, read-out: GI; summary of the method: as §1
[19] = Growth inhibition of human RXF393 cells at 10 uM after 48 hrs; conditions: RXF 393, 48 h, read-out: GI; summary of the method: as §1
[20] = tested on: 786-0; assay: Growth inhibition of human 786-0 cells at 10 uM after 48 hrs; conditions: 786-0, 48 h, read-out: GI; summary of the method: as §1
[21] = tested on: A498; assay: Growth inhibition of human A498 cells at 10 uM after 48 hrs; conditions: A498, 48 h, read-out: GI; summary of the method: as §1
[22] = tested on: IGROV-1; assay: Growth inhibition of human IGROV1 cells at 10 uM after 48 hrs; conditions: IGROV-1, 48 h, read-out: GI; summary of the method: as §1
[23] = tested on: UACC-62; assay: Growth inhibition of human UACC62 cells at 10 uM after 48 hrs; conditions: UACC-62, 48 h, read-out: GI; summary of the method: as §2
[24] = Growth inhibition of human UACC257 cells at 10 uM after 48 hrs; conditions: UACC-257, 48 h, read-out: GI; summary of the method: as §2
[25] = Cytotoxicity against human breast cancer cells at 10 uM after 48 hrs; conditions: Cancer cell lines; summary of the method: as §1
[26] = Cytotoxicity against human prostate cancer cells at 10 uM after 48 hrs; conditions: Cancer cell lines
[27] = Cytotoxicity against human melanoma cells at 10 uM after 48 hrs; conditions: Melanoma cell; summary of the method: as §1
[28] = Cytotoxicity against human CNS cancer cells at 10 uM after 48 hrs; conditions: Cancer cell lines
[29] = Cytotoxicity against human colon cancer cells at 10 uM after 48 hrs; conditions: Cancer cell lines; summary of the method: as §1
[30] = read-out: LC50 (the source's name)

Row | SMILES | inhibition of growth at 10 µM [1] [%] | inhibition of growth at 10 µM [2] [%] | inhibition of growth at 10 µM [3] [%] | inhibition of growth at 10 µM [4] [%] | inhibition of growth at 10 µM [5] [%] | inhibition of growth at 10 µM [6] [%] | inhibition of growth at 10 µM [7] [%] | inhibition of growth at 10 µM [8] [%] | inhibition of growth at 10 µM [9] [%] | inhibition of growth at 10 µM [10] [%] | inhibition of growth at 10 µM [11] [%] | inhibition of growth at 10 µM [12] [%] | inhibition of growth at 10 µM [13] [%] | inhibition of growth at 10 µM [15] [%] | inhibition of growth at 10 µM [16] [%] | inhibition of growth at 10 µM [17] [%] | inhibition of growth at 10 µM [18] [%] | inhibition of growth at 10 µM [19] [%] | inhibition of growth at 10 µM [20] [%] | inhibition of growth at 10 µM [21] [%] | other results
1 | COc1ccc(/C=C2\CCCc3c2nc(C)nc3-c2ccc(OC)cc2)cc1 | < 30 | < 30 | < 30 | < 30 | < 30 | < 30 | < 30 | < 30 | < 30 | < 30 | < 30 | < 30 | < 30 | < 30 | < 30 | < 30 | < 30 | < 30 | < 30 | < 30 | inhibition of growth at 10 µM [14]: < 30%; inhibition of growth at 10 µM [22]: < 30%; inhibition of growth at 10 µM [23]: < 30%; inhibition of growth at 10 µM [24]: < 30%
2 | COc1ccc(/C=C2\CCCc3c2nc(N)nc3-c2ccc(OC)c(OC)c2)cc1OC | 42.7 | < 30 | 67.9 | 64.1 | 75.8 | 92.1 | 54 | < 30 | 83.3 | 35.4 | < 30 | 46.9 | 84.7 | 63.9 | < 30 | 42.6 | 44.2 | 79.1 | < 30 | < 30 | GI50 [25]: 3.9 µM; LC50 (concentration killing 50% of cells) [25]: > 100 µM; TGI [25]: 87.3 µM; GI50 [26]: 5.1 µM; LC50 [26]: > 100 µM; TGI [26]: > 100 µM; GI50 [27]: 5.5 µM; TGI [27]: 73.4 µM; CC50 [27, 30]: 95.6 µM; GI50 [28]: 26.7 µM; TGI [28]: 85.7 µM; CC50 [28, 30]: > 100 µM; GI50 [29]: 17.4 µM; TGI [29]: 75.8 µM; CC50 [29, 30]: 89.8 µM; inhibition of growth at 10 µM [22]: 42.9%; inhibition of growth at 10 µM [23]: 47.2%; inhibition of growth at 10 µM [24]: 53.8%
3 | Cc1nc2c(c(-c3ccc(Br)cc3)n1)CCC/C2=C\c1ccc(Br)cc1 | < 30 | < 30 | < 30 | < 30 | < 30 | 55.8 | < 30 | < 30 | < 30 | < 30 | < 30 | < 30 | < 30 | < 30 | < 30 | < 30 | < 30 | < 30 | < 30 | < 30 | inhibition of growth at 10 µM [14]: < 30%; inhibition of growth at 10 µM [22]: < 30%; inhibition of growth at 10 µM [23]: < 30%; inhibition of growth at 10 µM [24]: < 30%
4 | COc1ccc(/C=C2\CCCC3=C(c4ccc(OC)cc4)Nc4ccccc4N=C32)cc1 | < 30 | < 30 | 72.5 | < 30 | < 30 | 61.9 | < 30 | < 30 | 93.4 | < 30 | < 30 | < 30 | < 30 | < 30 | < 30 | < 30 | < 30 | < 30 | < 30 | < 30 | inhibition of growth at 10 µM [14]: 56.4%; inhibition of growth at 10 µM [22]: < 30%; inhibition of growth at 10 µM [23]: 32%; inhibition of growth at 10 µM [24]: < 30%
